From ChEMBL document CHEMBL4342471, “Discovery of Thieno[2,3-d]pyrimidine-Based Hydroxamic Acid Derivatives as Bromodomain-Containing Protein 4/Histone Deacetylase Dual Inhibitors Induce Autophagic Cell Death in Colorectal Carcinoma Cells” (J Med Chem, 2020) come the findings set out here.

Calls of active or inactive are those of the source. The calls are words filed in the database; no cut-off is given here.

The species entered for data set [1] is Homo sapiens. Kind of data set: Inhibition of BRD4/HDAC in human HCT116 cells assessed as inhibition of IL6-JAK-STAT3 signaling pathway by measuring decrease in STAT3 phosphorylation at 0.5 uM after 24 hrs by Western blot analysis. The format is cell-based. The procedure, abridged:
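HCT-116 cells treated 24 h with 0.5 µM, 5.0 µM or 10 µM test agent depending on compound; OSMR, LIFR and downstream pathway proteins detected by western blot.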
For orientation: A western blot detects proteins with antibodies after separation by electrophoresis.

The species entered for data set [2] is Homo sapiens. Kind of data set: Inhibition of BRD4/HDAC in human HCT116 cells assessed as increase in LIF mRNA level at 0.5 uM after 24 hrs by RT-PCR analysis. The format is cell-based. A digest of the protocol: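 HCT-116 cells incubated 24 h with test agent (0.5 µM, 2.0 µM or 10 µM depending on compound); IL6, OSM, LIF and CTF1 mRNA levels then quantified.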

A further data set has as its system DLD-1. Kind of data set: Antiproliferative activity against human DLD1 cells assessed as reduction in cell viability measured after 24 to 48 hrs by MTT assay. The format is functional, cell-based. Background: Formazan colour is commonly taken as a measure of viable cells.
The species entered for data set [3] is Homo sapiens. Kind of data set: Inhibition of BRD4/HDAC in human HCT116 cells assessed as increase in caspase 3 cleavage at 0.2 to 0.5 uM measured after 24 hrs by Western blot analysis. The format is cell-based.
The target in another data set is T1, Histone deacetylase 7 (Homo sapiens, UniProt Q8WUI4).
T1 sequence (Q8WUI4 whole entry): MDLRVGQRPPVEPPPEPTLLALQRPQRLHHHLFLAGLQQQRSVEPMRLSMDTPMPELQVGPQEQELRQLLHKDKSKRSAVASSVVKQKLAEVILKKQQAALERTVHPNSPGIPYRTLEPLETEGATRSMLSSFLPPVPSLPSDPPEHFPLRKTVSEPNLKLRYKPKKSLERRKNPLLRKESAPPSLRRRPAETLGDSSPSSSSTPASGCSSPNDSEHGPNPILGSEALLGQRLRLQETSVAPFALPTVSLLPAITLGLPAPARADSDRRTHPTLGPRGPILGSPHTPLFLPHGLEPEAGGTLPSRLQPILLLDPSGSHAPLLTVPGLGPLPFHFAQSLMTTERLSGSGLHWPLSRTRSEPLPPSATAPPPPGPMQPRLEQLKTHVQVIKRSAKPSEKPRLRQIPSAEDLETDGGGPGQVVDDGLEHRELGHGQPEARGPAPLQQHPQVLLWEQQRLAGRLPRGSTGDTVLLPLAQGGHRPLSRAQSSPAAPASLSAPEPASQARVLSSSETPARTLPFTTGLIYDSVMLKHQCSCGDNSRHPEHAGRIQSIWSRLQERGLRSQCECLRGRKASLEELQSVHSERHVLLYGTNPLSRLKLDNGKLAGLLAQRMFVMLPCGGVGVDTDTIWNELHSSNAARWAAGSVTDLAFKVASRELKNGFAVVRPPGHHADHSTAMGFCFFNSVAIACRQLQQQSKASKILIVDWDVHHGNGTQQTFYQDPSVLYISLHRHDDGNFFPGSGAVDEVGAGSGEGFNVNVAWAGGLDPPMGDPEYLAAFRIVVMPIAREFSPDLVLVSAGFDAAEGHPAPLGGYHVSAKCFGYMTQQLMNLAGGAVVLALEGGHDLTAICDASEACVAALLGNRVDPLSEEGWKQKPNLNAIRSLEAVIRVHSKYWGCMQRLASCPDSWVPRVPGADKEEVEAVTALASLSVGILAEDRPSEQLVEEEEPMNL
Kind of data set: Inhibition of HDAC7 (unknown origin) using biotinylated histone H3 KAc peptide (1 to 21 residues) as substrate by HTRF assay.

The nature of data set [4]: Toxicity in BALB/cAnNCrl mouse xenografted with human HCT116 cells assessed as effect on lung morphological changes at 15 to 30 mg/kg, po administered on day 1 to day 19 measured on day 19 by hematoxylin and eosin staining based assay. The format is organism-based. The conditions noted are these: in vivo. A digest of the protocol:
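HCT-116 xenograft mice dosed orally at 15 or 30 mg/kg for 19 days, saline as vehicle control; body weights tracked, and main organs sectioned and H&E-stained at study end.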

In a further data set the target is Histone deacetylase 2 (Homo sapiens, UniProt Q92769).
The test system of another data set is Mus musculus. Kind of data set: Increase in LIFR expression in tumor tissue of BALB/cAnNCrl mouse xenografted with human HCT116 cells at 15 to 30 mg/kg, po administered on day 1 to day 19 measured on day 19 by immunohistochemical analysis. In kind it is functional, organism-based. A digest of the protocol:
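HCT-116 xenograft mice were dosed orally at 15 or 30 mg/kg, or 30 mg/kg for reference agents, for 19 days, with vehicle or saline controls. Tumor sections were stained for Ki-67, c-Myc, Ac-H3, BRD4, LC3-II, LIFR and p-STAT3 by immunohistochemistry, and TUNEL staining was used as the apoptosis marker.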

Data set [5] concerns HCT-116. Kind of data set: Inhibition of colony formation in human HCT116 cells at 0.2 to 0.5 uM incubated for 24 hrs. In kind it is functional, cell-based. The procedure, abridged: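 HCT-116 colony formation assessed after treatment at 0.2 or 0.5 µM.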
For data set [6], the target named is T2, Bromodomain-containing protein 4 (Homo sapiens, UniProt O60885). Kind of data set: Inhibition of BRD4 in human HCT116 cells assessed as induction of autophagy by measuring increase in cleavage of LC3-I to LC3-II measured after 24 hrs by Western blot analysis. The format is cell-based.
The target in data set [7] is T2, Bromodomain-containing protein 4. Kind of data set: Inhibition of BRD4 in human HCT116 cells assessed as induction of autophagic flux by measuring accumulation of p62 at 0.5 uM after 24 hrs in presence of auto-phagolysosome inhibitor, bafilomycin-A1 by Western blot analysis. In kind it is cell-based. A digest of the protocol:
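HCT-116 cells received 0.5 μM compound with or without bafilomycin-A1 for 24 hours. LC3 and p62 protein were then analysed by western blot.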

Data set [8] deals with HCT-116. Kind of data set: Cytotoxicity against human HCT116 cells assessed as reduction in cell viability at 0.5 uM incubated for 24 to 48 hrs in presence of 500 uM type 3 PI3K inhibitor, 3-MA by MTT assay. The format is functional, cell-based. A digest of the protocol:
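HCT-116 viability was read by MTT after treatment with 0.5 μM compound, with or without the autophagy inhibitor 3-MA at 500 μM.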

The subject of a further data set is SW-620. Kind of data set: Antiproliferative activity against human SW620 cells assessed as reduction in cell viability measured after 24 to 48 hrs by MTT assay. The format is functional, cell-based.
Data set [9] concerns HCT-116. Kind of data set: Decrease in BRD4 expression in human HCT116 cells at 0.2 to 0.5 uM incubated for 24 hrs by western blot analysis. In kind it is functional, cell-based.
For data set [10], the species on record is Homo sapiens. Kind of data set: Inhibition of BRD4/HDAC in human HCT116 cells assessed as increase in PARP cleavage at 0.2 to 0.5 uM measured after 24 hrs by Western blot analysis. In kind it is cell-based.
For data set [11], the system named is HCT-116. Kind of data set: Effect on histone H3 expression level in human HCT116 cells at 0.2 to 0.5 uM measured after 24 hrs by Western blot analysis. In kind it is functional, cell-based.
For data set [12], the target named is Bromodomain-containing protein 2 (Homo sapiens, UniProt P25440). Kind of data set: Inhibition of human recombinant His-tagged BRD2 BD2 domain expressed in Escherichia coli BL21(DE3)-R3-pRARE2 cells by AlphaScreen assay.
Sequence of Bromodomain-containing protein 2 (P25440 whole entry, the tested form may be a part): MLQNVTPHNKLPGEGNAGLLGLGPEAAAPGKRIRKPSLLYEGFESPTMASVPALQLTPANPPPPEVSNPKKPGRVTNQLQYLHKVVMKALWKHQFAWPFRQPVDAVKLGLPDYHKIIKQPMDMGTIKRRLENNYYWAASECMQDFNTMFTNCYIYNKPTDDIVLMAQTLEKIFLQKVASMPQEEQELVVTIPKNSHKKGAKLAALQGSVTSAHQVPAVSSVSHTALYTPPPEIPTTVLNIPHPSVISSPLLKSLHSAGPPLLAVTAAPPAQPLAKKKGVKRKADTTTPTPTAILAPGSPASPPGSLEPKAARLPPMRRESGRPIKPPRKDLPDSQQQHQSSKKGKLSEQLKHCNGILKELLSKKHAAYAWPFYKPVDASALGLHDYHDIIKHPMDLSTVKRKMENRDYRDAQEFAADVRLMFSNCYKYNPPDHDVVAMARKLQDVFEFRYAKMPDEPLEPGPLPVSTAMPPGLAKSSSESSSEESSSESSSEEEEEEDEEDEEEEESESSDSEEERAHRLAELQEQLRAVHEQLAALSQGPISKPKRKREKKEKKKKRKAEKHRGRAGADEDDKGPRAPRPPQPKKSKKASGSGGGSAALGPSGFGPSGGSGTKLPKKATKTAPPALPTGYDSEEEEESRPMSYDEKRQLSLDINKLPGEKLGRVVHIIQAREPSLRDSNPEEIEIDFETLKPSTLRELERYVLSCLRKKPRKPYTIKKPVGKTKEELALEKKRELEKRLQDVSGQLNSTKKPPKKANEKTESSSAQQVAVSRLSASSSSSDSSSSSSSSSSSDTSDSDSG

Sequence of Histone deacetylase 2 (Q92769 whole entry): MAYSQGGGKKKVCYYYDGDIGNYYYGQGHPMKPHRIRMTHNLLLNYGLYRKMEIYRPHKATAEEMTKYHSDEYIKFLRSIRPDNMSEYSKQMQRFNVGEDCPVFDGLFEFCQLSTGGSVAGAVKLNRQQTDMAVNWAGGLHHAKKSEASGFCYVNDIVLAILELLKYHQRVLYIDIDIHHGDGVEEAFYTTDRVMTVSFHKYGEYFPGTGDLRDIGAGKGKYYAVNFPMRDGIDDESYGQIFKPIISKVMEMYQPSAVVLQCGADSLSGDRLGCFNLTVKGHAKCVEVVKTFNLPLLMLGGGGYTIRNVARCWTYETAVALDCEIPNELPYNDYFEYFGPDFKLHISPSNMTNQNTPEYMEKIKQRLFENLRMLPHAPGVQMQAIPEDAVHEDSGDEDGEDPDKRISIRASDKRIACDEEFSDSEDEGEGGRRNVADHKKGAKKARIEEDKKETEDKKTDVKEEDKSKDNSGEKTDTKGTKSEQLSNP

Usually IC50 stands for the concentration that inhibits the measured activity by half. Consider `Cc1cc(-c2nc3sc4c(c3c(=O)[nH]2)CCN(C)C4)cc(C)c1OCCCCCC(=O)NO`, for which the inhibition result in the data set listed under Homo sapiens [1], in the data set listed under Homo sapiens [2], in the data set filed under Homo sapiens [3], in the data set with HCT-116 [5], in the data set on HCT-116 [9] and in the data set filed under Homo sapiens [10] was “Active” throughout. Moreover, the IC50 in the data set with DLD-1 is 2110 nM; against Histone deacetylase 7, more than 10000 nM; at Histone deacetylase 2, 58 nM; in the data set on SW-620, 1780 nM; in [12], more than 20000 nM. Moreover, the Activity result in data set [4] is reported as “Non-Toxic”. For the same compound, the result with Mus musculus, in the data set with HCT-116 [8] and with HCT-116 [11] was inactive. For the same compound, the inhibition entry in data set [6] is “Dose-dependent effect”. Also, the inhibition entry in [7] was “inactive”.
